TLR4-MyD88 BLA: inhibitors of human TLR4-MyD88 binding; inhibition, % at 8.4 µM; 200,000 compounds, 0.18% hits; HeLa CL3-4 TLR4/MyD88 BLA complementation, FRET ratio; O00206+Q99836; in the data active = inhibition above about 25%;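 note: 0% = vehicle and 100% = reference inhibitor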
UPR CHOP act: apoptotic UPR (CHOP) activation. CHO-CHOP luciferase reporter, luminescence; percent of tunicamycin response over DMSO baseline. AID 449763. activation, % at 10 µM. 330,000 compounds, 0.34% hits;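 active = at 10 µM dose, activation of 40% or more, normalized to positive control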;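 note: 100% = tunicamycin at 10 µg/mL and 0% = DMSO alone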
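Assay system: CHO cells with stable CHOP pathway luciferase reporter; Buffer or medium: F12 plus 10% serum; Times: 16-18 h cell attachment, then 6 h compound exposure, 37 °C; Signal: luciferase luminescence; Read-out basis: percent activation relative to tunicamycin control; Control set: tunicamycin high control, DMSO low control.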
NOD2-RIPK2 inh: NOD2-RIPK2 protein interaction inhibition; O43353; CHO BLA complementation NOD2-RIPK2, CCF4 ratio; inhibition, % at 4.98 µM; 360,000 compounds, 0.38% hits; AID 624267; in the data active = inhibition above about 21%;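 note: 0% = vehicle only and 100% = reference blocker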
CHOP inh: CHOP inhibition in unfolded protein response. CHO-K1 CHOP-promoter luciferase, tunicamycin-induced, 15-18 h. inhibition, % at 10 µM. AID 2732. 220,000 compounds, 3.8% hits;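 active = compounds that reduced the stress-induced luciferase reporter signal by more than about 70% of percent inhibition, limit read from the data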;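 note: 0% = tunicamycin plus vehicle and 100% = wells without tunicamycin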
TLR9-MyD88 inh: inhibitors of human TLR9-MyD88 binding; Q9NR96+Q99836; CHO BLA complementation TLR9-MyD88, CCF4 FRET ratio; inhibition, % at 4.98 µM; 340,000 compounds, 0.21% hits; AID 504734;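 active = inhibition above the mean over all tested compounds plus 3 SD, cut at about 21% in these data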;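 note: 0% = DMSO only wells and 100% = clavulanate BLA inhibitor control wells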
Target sequence (Q99836 whole entry, looked up): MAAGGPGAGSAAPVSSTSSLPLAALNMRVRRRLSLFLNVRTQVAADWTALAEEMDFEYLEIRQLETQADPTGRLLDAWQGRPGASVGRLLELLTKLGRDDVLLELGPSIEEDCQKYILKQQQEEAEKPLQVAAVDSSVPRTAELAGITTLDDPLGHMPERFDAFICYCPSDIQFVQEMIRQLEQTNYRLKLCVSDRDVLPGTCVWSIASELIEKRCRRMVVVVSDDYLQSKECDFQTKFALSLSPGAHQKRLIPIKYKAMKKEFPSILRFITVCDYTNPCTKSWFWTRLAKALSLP
Target sequence (Q9NR96 whole entry, looked up): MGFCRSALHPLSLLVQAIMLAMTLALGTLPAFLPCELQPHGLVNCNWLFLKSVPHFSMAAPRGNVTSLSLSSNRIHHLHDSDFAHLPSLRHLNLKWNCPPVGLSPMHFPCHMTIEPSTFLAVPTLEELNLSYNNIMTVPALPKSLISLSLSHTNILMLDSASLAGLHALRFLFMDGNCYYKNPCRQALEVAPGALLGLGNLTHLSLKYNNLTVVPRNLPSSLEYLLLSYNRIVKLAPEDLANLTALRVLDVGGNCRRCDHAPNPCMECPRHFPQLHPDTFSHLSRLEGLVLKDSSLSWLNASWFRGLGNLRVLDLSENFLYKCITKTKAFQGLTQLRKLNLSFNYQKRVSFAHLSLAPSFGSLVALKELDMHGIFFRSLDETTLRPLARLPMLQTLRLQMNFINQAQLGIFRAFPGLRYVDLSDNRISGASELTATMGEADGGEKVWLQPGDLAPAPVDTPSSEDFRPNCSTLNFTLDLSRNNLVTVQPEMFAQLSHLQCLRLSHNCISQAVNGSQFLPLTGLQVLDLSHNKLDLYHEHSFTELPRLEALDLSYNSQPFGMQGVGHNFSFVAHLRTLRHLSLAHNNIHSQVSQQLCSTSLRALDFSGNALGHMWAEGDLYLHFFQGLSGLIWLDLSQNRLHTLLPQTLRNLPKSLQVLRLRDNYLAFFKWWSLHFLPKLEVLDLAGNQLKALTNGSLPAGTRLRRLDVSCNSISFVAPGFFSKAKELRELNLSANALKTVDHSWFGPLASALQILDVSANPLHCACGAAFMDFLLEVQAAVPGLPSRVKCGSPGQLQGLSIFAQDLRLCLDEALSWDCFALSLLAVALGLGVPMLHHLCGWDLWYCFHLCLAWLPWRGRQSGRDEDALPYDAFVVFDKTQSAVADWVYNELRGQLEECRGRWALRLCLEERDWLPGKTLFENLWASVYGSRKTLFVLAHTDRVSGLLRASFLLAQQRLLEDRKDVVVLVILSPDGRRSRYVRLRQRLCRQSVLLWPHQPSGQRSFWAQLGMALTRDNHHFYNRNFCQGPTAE
XBP1 UPR activ: adaptive UPR (XBP1) activation | CHO-XBP1 luciferase reporter, IRE1-XBP1 UPR activation, luminescence; percent of tunicamycin response, DMSO as zero | activation, % at 20 µM | 330,000 compounds, 0.33% hits | AID 463104;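 active = versus positive control, 20 µM dose yields 30% or more activation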;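 note: 100% = tunicamycin at 10 µg/mL and 0% = DMSO only wells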
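Material: CHO cell line with stable XBP1 luciferase reporter; buffer or medium: F12 medium containing 10% fetal bovine serum; compound: single point, 20 µM final compound, 1% DMSO; incubation: 6 h treatment, 37 °C; measured by: glow luminescence from Steady-Glo reagent; evaluation: activation, % of tunicamycin; control set: tunicamycin high, DMSO low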
NOD2-RIPK2 conf: NOD2-RIPK2 interaction inhibition confirmed; inhibition, % at 4.98 µM; AID 624370; shares compounds with NOD2-RIPK2 inh; 1,200 compounds, 70% hits; CHO cells, NOD2-RIPK2 BLA complementation, CCF4 FRET;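 active = mean inhibition across replicates above a set limit taken from the earlier primary screen, cut at about 21% in these data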;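 note: 0% = DMSO-only wells and the high end = clavulanate BLA-blocked wells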
BLA counter: hits BLA reporter in NOD2-RIPK2 inhibitor counterscreen | inhibition, % at 4.98 µM | CHO BLA reporter, CCF4 FRET ratio | 1,200 compounds, 57% hits | shares compounds with NOD2-RIPK2 inh | AID 624371;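 active = mean inhibition above the low-control mean inhibition plus three low-control SD, cut at about 11% in these data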;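 note: 0% = DMSO only wells and 100% = clavulanate high control wells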
An asterisk follows results filed as active; x = no result given. The full list was thinned out, with hits kept by preference.

SMILES	TLR4-MyD88 BLA	UPR CHOP act	NOD2-RIPK2 inh	CHOP inh	TLR9-MyD88 inh	XBP1 UPR activ	NOD2-RIPK2 conf	BLA counter
O=C1c2ccc([N+](=O)[O-])cc2C(=O)N1c1ccc(Cl)cn1	9.8	1.8	-6.5	-9.3	-21.6	-0.8	x	x
COC(=O)C[C@H]1CC[C@H](NC(=O)c2ccc(F)cc2)[C@@H](CO)O1	x	x	-3.1	x	x	x	x	x
O=C(Nc1ccc2ccccc2c1)C(c1ccccc1)n1c(=O)c(-c2cc3ccccc3[nH]2)nc2ccccc21 (centres undefined)	x	x	46.8*	x	x	x	41.6*	66.2*
CS(=O)(=O)c1ccc(C(=O)OCC(=O)N2CCN(CCC3CCCCC3)CC2)cc1[N+](=O)[O-]	x	x	55.0*	x	x	x	57.6*	8.6
Cc1cccc(C)c1NC(=O)C(c1ccncc1)n1c(=O)c(-c2cc3ccccc3[nH]2)nc2ccccc21 (centres undefined)	x	x	47.1*	x	x	x	44.1*	63.4*
C=CC(=O)N1C/C(=C/c2ccccc2)C(=O)/C(=C\c2ccccc2)C1	x	x	45.2*	x	-4.5	x	43.5*	5.7
O=C(Nc1nc2cc3c(cc2s1)OCO3)c1cccc(N2C(=O)CCC2=O)c1	x	5.9	-4.4	5.3	-1.4	2.4	x	x
Cc1ccc(S(=O)(=O)N2Cc3ccccc3CC2C(=O)N(C)C)cc1 (centres undefined)	x	x	-2.1	x	-4.8	x	x	x
CCOC(=O)Cc1csc(SCC(=O)NC2CCS(=O)(=O)C2)n1 (centres undefined)	x	2.3	7.6	x	-1.3	-2.9	x	x
O=C(NCc1ccccc1)C(c1cccc2ccccc12)n1c(=O)c(-c2cc3ccccc3[nH]2)nc2ccccc21 (centres undefined)	x	x	43.1*	x	x	x	40.8*	65.8*
CC(=O)Nc1ccc(Sc2ccc([N+](=O)[O-])o2)cc1	x	x	29.0*	x	6.6	x	46.8*	15.7*
Cc1cccc(C)c1NC(=O)C(c1cccc2ccccc12)n1c(=O)c(-c2cc3ccccc3[nH]2)nc2ccccc21 (centres undefined)	x	x	42.0*	x	x	x	38.5*	64.5*
O=C1c2cccc3c([N+](=O)[O-])ccc(c23)C(=O)N1O	x	-3.3	20.9*	x	9.4	21.6	17.2	12.5*
CC(C)CC(=O)NC(c1ccccc1)c1c(O)ccc2ccccc12 (centres undefined)	x	0.8	6.1	x	-2.9	-5.5	x	x
O=S(=O)(/N=S1\CC=CCN1S(=O)(=O)c1ccccc1)c1ccccc1 (centres undefined)	x	x	25.2*	x	10.8	x	-10.4	-17.1
O=C(Cn1ncc2c1-c1ccccc1OC2)N1CCc2ccccc21	-1.3	-1.2	8.4	48.6	4.1	-2.3	x	x
Clc1ccc(CN2CCCCCC2)cc1	x	1.3	0.5	x	8.1	-4.8	x	x
Cc1ccc(C(=O)c2sc3nsc(C)c3c2N)cc1	4.9	4.8	24.2*	18.2	16.6	4.4	23.1*	25.6*
COc1cc(/C=C2/C(=N)N3C(=NC2=O)SN=C3S(C)(=O)=O)ccc1OS(=O)(=O)c1ccc(C)cc1	x	3.2	22.9*	x	9.2	-1.1	-1.7	-8.9
Cc1ccc(S(=O)(=O)NCCN2CCOCC2)c(C)c1C	-8.2	0.6	71.7*	33.6	-2.8	-0.8	-5.6	-7.0
CN(C)c1ccc(C(=O)/C=C/c2ccc(Br)cc2)cc1	3.7	3.4	-10.8	-4.0	-6.2	0.3	x	x
COC(=O)c1c(C)[nH]c(O)c1C=Nc1ccc(C(C)C)cc1	-7.9	8.0	-2.3	25.7	12.9	2.2	x	x
Cc1cc(C(=O)CSc2nnc(-c3ccccc3)n2-c2ccccc2)c(C)n1-c1ncn[nH]1	-12.3	1.8	5.0	-8.6	5.6	-0.3	x	x
Cc1cccc(NC(=O)CSc2cccc3cccnc23)c1C	x	2.2	-1.1	x	6.0	-2.2	x	x
Cc1ccc2[nH]c(CNC(=O)C3CCCCC3)cc2c1	x	-0.2	-0.7	x	-8.3	-3.9	x	x
SMILES	TLR4-MyD88 BLA	UPR CHOP act	NOD2-RIPK2 inh	CHOP inh	TLR9-MyD88 inh	XBP1 UPR activ	NOD2-RIPK2 conf	BLA counter
C=C(CN(C)C)C(=O)c1ccc(OC2OC(COC(C)=O)C(OC(C)=O)C(OC(C)=O)C2OC(C)=O)cc1 (centres undefined)	x	x	26.8*	x	7.8	x	73.7*	24.3*
O=Nc1c(O)[nH]c2ccc(Cl)c(Cl)c12	x	x	28.4*	x	17.4	x	26.4*	15.2*
O=C(NCc1ccccc1)C(c1ccc(C(F)(F)F)cc1)n1c(=O)c(-c2cc3ccccc3[nH]2)nc2ccccc21 (centres undefined)	x	x	48.9*	x	x	x	47.4*	68.8*
CCCCCC[n+]1ccccc1/C=C/c1ccc(N(C)C)cc1	x	x	33.5*	x	x	x	41.0*	40.8*
COc1cccc(C2CC(OCCF)=CC(=O)O2)c1 (centres undefined)	x	x	-2.2	x	x	x	x	x
COc1ccc(CC2C(=O)NC(C)C(=O)N(C)C3Cc4ccc(cc4)Oc4cc(ccc4O)CC(C(=O)NC(C)C(=O)NC(C)C(=O)N2C)N(C)C3=O)cc1 (centres undefined)	x	x	22.4*	x	-1.7	x	26.1*	-1.9
CS(=O)(=O)c1ccc(C(=O)OCc2nnc(-c3ccccc3)o2)cc1[N+](=O)[O-]	-6.0	x	21.3*	88.0*	20.1	x	54.5*	6.2
Cc1ccc(C)c(N2CCN(C(=O)c3csc(C)c3C)CC2)c1	3.0	3.6	-3.2	64.6	-4.6	-1.9	x	x
COc1ccccc1N(C)S(=O)(=O)c1ccc(C(=O)OCC(N)=O)cc1	-2.6	-1.3	49.9*	-19.4	6.6	2.0	1.0	-3.7
Cc1c(Cl)cccc1NC(=S)NCc1ccc(Cl)cc1	1.3	-1.0	21.7*	x	-12.7	-4.2	-5.9	-3.4
CCC(c1nnnn1-c1ccc2c(c1)OCCO2)N1CCN(c2ccc(F)cc2)CC1 (centres undefined)	x	x	4.3	x	x	x	x	x
O=C(NCc1cccnc1)[C@@H]1CC=C[C@@H]2CCN(Cc3ccccc3)C(=O)[C@@H]21	x	-0.6	2.5	x	-4.5	1.0	x	x
Cc1cccc(Nc2nc(NCC3CCCO3)nc(N)c2[N+](=O)[O-])c1 (centres undefined)	-22.1	1.2	1.7	50.2	-11.2	1.1	x	x
N#Cc1cc(O)c(-n2nnc3ccccc32)cc1C#N	6.2	-1.5	2.0	-14.8	-0.5	-1.7	x	x
O=C(NCC1CCCN1S(=O)(=O)c1cccs1)C(=O)Nc1ccc(F)cc1F (centres undefined)	x	0.4	-6.1	x	-6.2	0.3	x	x
O=C(Cc1cccc2ccccc12)N1CCCc2ccccc21	9.7	-2.3	23.6*	11.8	-0.4	-4.2	10.7	6.1
CCOc1ccccc1C(=O)NCC(=O)NCC(C)(C)N1CCOCC1	x	1.5	28.9*	x	-10.9	-3.8	-3.7	-1.7
CCCCCCC1CCC(c2nc(-c3ccncc3)no2)CC1 (centres undefined)	9.2	-0.8	1.3	-3.3	-11.9	-1.8	x	x
CCC(=O)OCOc1ccc(/C=C2/CCC(CN(C)C)C2=O)cc1 (centres undefined)	x	x	32.7*	x	10.3	x	34.6*	6.3

Screening results from PubChem BioAssay.
